Measured values: ChEMBL document CHEMBL1811907, “Chemical and biological evaluation of dipeptidyl boronic acid proteasome inhibitors for use in prodrugs and pro-soft drugs targeting solid tumors” (J Med Chem, 2011)

Experiments:
[1] = Inhibition of chymotrypsin-like activity of 20S proteasome using suc-LLVY-AMC as substrate preincubated for 10 mins before substrate addition at pH 7.6 by fluorescence assay
In short: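 Inhibitor from 0.1 M ethanol stock diluted into pH 7.6 buffer (25 mM HEPES, 0.5 mM EDTA) and equilibrated overnight at room temperature (24 h per text). SDS-activated 20S proteasome preincubated 10 min with inhibitor before Suc-LLVY-AMC; fluorescence ex 360/em 460 nm after 30 min. Quadruplicates; variable-slope sigmoidal fit.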

[2] = Inhibition of chymotrypsin-like activity of 20S proteasome using suc-LLVY-AMC as substrate preincubated for 10 mins before substrate addition at pH 2.0 by fluorescence assay
In short: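 Inhibitor from 0.1 M ethanol stock diluted into pH 2.0 buffer (0.148 M HCl, 0.052 M KCl) and equilibrated overnight at room temperature (24 h per text). 20S proteasome SDS-activated, preincubated 10 min with inhibitor; Suc-LLVY-AMC added; fluorescence (ex 360/em 460 nm) read after 30 min. Assay-well pH checked. Quadruplicates; variable-slope sigmoidal fit.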

[3] = Ratio of CC50 for human follicular small-cell lymphocytic leukemia cells to IC50 for intracellular chymotrypsin-like activity of 20S proteasome in human HEK293 cells
[4] = Ratio of CC50 for human follicular small-cell lymphocytic leukemia cells to IC50 for chymotrypsin-like activity of 20S proteasome at pH 2.0
[5] = Inhibition of intracellular chymotrypsin-like activity of 20S proteasome in human HEK293 cells after 24 hrs by fluorescence plate reader; assay type: cell-based; details: HEK293, 24 h
In short: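 HEK 293 ZsGreen proteasome-sensor cells (stable ZsGreen–ornithine decarboxylase degron fusion, G418 maintenance) seeded 3.2 × 10⁴ per well, grown 24 h. Then 24 h with inhibitor at 37 °C, 5% CO₂. Cells lysed in HEPES/EDTA/5% Triton buffer for 1 h; fluorescence ex 485/em 535 nm. Quadruplicates; variable-slope sigmoidal fit.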

HEK293 [6] = assay: Ratio of IC50 for intracellular chymotrypsin-like activity of 20S proteasome in human HEK293 cells to IC50 for in vitro chymotrypsin-like activity of 20S proteasome; assay type: cell-based
[7] = Cytotoxicity against human FSCLL cells after 24 hrs by MTT assay; assay type: cell-based
In short: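 Cells seeded at 3.2 × 10⁴ per well, grown 24 h at 37 °C, 5% CO₂, then exposed to inhibitor dilutions 24 h. Inhibitor from 0.1 M ethanol stock, pre-equilibrated overnight in pH 2.0 or pH 7.6 buffer. MTT (5 mg/mL) added for 3 h; formazan dissolved overnight in acidic Triton/isopropanol; A570 read. Quadruplicates; variable-slope sigmoidal fit.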

Mus musculus = species: Mus musculus; assay: Inhibition of proteasome in mouse tumor cells relative to inhibition in blood cells; assay type: subcellular; details: concentration not given here
HEK293 [8] = assay: Metabolic stability in human HEK293 cells assessed as cell lysate-mediated compound degradation at 10^-4 M after 24 hrs by LCMS analysis; assay type: ADME, cell-based; details: hek293, 24 h, 100 µM
[9] = Metabolic stability in human FSCLL cells assessed as aminopeptidase-mediated compound degradation at 10^-4 M after 24 hrs by LCMS analysis; assay type: ADME, cell-based; details: 100 µM
In short: (§1)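 Intact cells, 2 × 10⁶ in 900 μL medium, incubated with inhibitor at 10⁻⁴ M for 24 h, 37 °C, 5% CO₂. Aliquots taken at time points and quenched in 1 M HCl containing Trp-Tyr internal standard. Analysed by ESI LCMS on C18 reversed phase.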

[10] = Metabolic stability in human FSCLL cells assessed as cell lysate-mediated compound degradation at 10^-4 M after 24 hrs by LCMS analysis; assay type: ADME, cell-based; details: 100 µM
HEK293 [11] = assay: Metabolic stability in human HEK293 cells assessed as aminopeptidase-mediated compound degradation at 10^-4 M after 24 hrs by LCMS analysis; assay type: ADME, cell-based; details: hek293, 24 h, 100 µM; in short: as §1

Structure (SMILES)	IC50 [1] [µM]	IC50 [2] [µM]	IC50 [5] [µM]	inhibition (Mus musculus) [%]	Stability (HEK293 [8])	Stability [9]	Stability [10]	Stability (HEK293 [11])	Ratio CC50/IC50 [3]	Ratio CC50/IC50 [4]	Ratio IC50 (HEK293 [6])	CC50 at 24 h [7] [µM]
CC(C)C[C@H](NC(=O)[C@@H](N)Cc1c(F)c(F)c(F)c(F)c1F)B(O)O	0.47	0.17	3.3								20	
CC(C)C[C@H](NC(=O)CNC(=O)c1cc(Cl)ccc1Cl)B1OC(=O)CC(CC(=O)O)(C(=O)O)O1 (stereo partly drawn)				74.9								
CC(C)C[C@H](NC(=O)CN(C)C)B(O)O	0.61	0.036	> 10								> 280	
CCC[C@H](N)C(=O)N[C@@H](CC(C)C)B(O)O	0.54	0.11	> 10						<0.1	10	> 90	1.1
CC(C)C[C@H](NC(=O)[C@@H](N)Cc1cnc[nH]1)B(O)O	5.2	0.51	> 1								> 20	
CC(C)C[C@H](NC(=O)[C@@H](N)CC(N)=O)B(O)O	0.77	0.063	> 10								> 160	
CC(C)C[C@H](NC(=O)[C@@H](N)C1CCCCC1)B(O)O	0.9	0.24	> 10								> 40	
CC(C)C[C@H](NC(=O)[C@H](C)N)B(O)O	0.36	0.05	> 10		Stable	Stable	Stable	Stable	<0.3	64	> 200	3.2
CC[C@H](N)C(=O)N[C@@H](CC(C)C)B(O)O	0.3	0.11	> 10						<0.2	14	> 90	1.5
CC(C)C[C@H](NC(=O)[C@@H](N)C(c1ccccc1)c1ccccc1)B(O)O	0.35	0.11	1								9	
CC(C)C[C@H](NC(=O)[C@@H](N)[C@@H](C)O)B(O)O	0.45	0.08	> 10						<0.3	30	> 120	2.5
CC(C)C[C@H](NC(=O)[C@H](Cc1ccccc1)NC(=O)[C@@H](N)CC(C)C)B(O)O					Unstable		Unstable					
CC(C)C[C@H](NC(=O)[C@@H](N)CC(C(=O)O)C(=O)O)B(O)O	3	0.6	> 10								> 20	
CC(C)C[C@H](NC(=O)[C@@H](N)Cc1ccc2ccccc2c1)B(O)O	0.22	0.033	0.45								13	
CC(C)C[C@H](NC(=O)CN)B(O)O	0.43	0.021	> 10		Stable	Stable	Stable	Stable	<0.07	30	> 470	0.67
CC(C)C[C@H](NC(=O)[C@@H](N)Cc1ccc(-c2ccccc2)cc1)B(O)O	0.4	0.05	1.4								30	
CNCC(=O)N[C@@H](CC(C)C)B(O)O	2.2	0.039	> 10						<0.07	4.1	> 260	0.16
CC(C)C[C@H](NC(=O)[C@@H](N)CO)B(O)O	1.1	0.19	> 10						<0.2	8.9	> 50	1.7
CCCC[C@H](N)C(=O)N[C@@H](CC(C)C)B(O)O	0.3	0.075	> 10						<0.1	13	> 130	0.95

The next lines start with results.

IC50 [1] [µM]	IC50 [2] [µM]	IC50 [5] [µM]	inhibition (Mus musculus) [%]	Stability (HEK293 [8])	Stability [9]	Stability [10]	Stability (HEK293 [11])	Structure (SMILES)	Ratio CC50/IC50 [3]	Ratio CC50/IC50 [4]	Ratio IC50 (HEK293 [6])	CC50 at 24 h [7] [µM]
0.1	0.029	> 1						CC(C)C[C@H](NC(=O)[C@@H](N)Cc1c[nH]c2ccccc12)B(O)O	<0.4	14	> 30	0.4
0.14	0.076	3.1						CC(C)C[C@H](NC(=O)[C@@H](N)Cc1ccccc1F)B(O)O			41	
0.18	0.11	1.8						CC(C)C[C@H](NC(=O)CNC(=O)c1cnccn1)B(O)O			16	
0.13	0.06	> 10						CC(C)C[C@H](NC(=O)[C@@H](N)Cc1ccc(F)cc1)B(O)O	<0.01	1.3	> 170	0.079
0.17	0.066	> 10						CC(C)C[C@H](NC(=O)[C@@H](N)CC(C)C)B(O)O			> 150	
0.12	0.026	0.15						CC(C)C[C@H](NC(=O)[C@@H](N)Cc1cccc2ccccc12)B(O)O	0.07	0.4	6	0.011
0.12	0.042	> 10						CC(C)C[C@H](NC(=O)[C@@H](N)Cc1ccc(O)cc1)B(O)O	<0.02	4	> 240	0.16
0.15	0.09	> 10						CC(C)C[C@H](NC(=O)[C@@H](N)C(C)(C)O)B(O)O			> 110	
0.1	0.043	0.79						CC(C)C[C@H](NC(=O)[C@@H](N)Cc1cc(F)cc(F)c1)B(O)O	0.06	1	18	0.047
0.15	0.1	> 10						CC(C)C[C@H](NC(=O)[C@@H](N)C(C)(C)C)B(O)O	<0.07	7	> 110	0.71
0.025	0.012	0.79						CC(C)C[C@H](NC(=O)[C@@H](NC(=O)c1cnccn1)[C@@H](C)O)B(O)O	0.12	8	65	0.1
0.028	0.034	0.52						CC(C)C[C@H](NC(=O)[C@@H](NC(=O)c1cnccn1)C(C)(C)O)B(O)O			15	
0.14	0.037	> 10		Stable	Stable	Stable	Stable	CC(C)C[C@H](NC(=O)[C@@H](N)Cc1ccccc1)B(O)O	<0.01	2.4	> 270	0.09
0.15	0.081	2.1						CC(C)C[C@H](NC(=O)[C@@H](N)Cc1ccc(F)c(F)c1)B(O)O			26	
0.11	0.082	1.3						CC(C)C[C@H](NC(=O)[C@@H](N)Cc1cccc(F)c1)B(O)O			16	
0.018	0.016	2.5						CC(C)C[C@H](NC(=O)[C@H](CO)NC(=O)c1cnccn1)B(O)O	0.08	13	150	0.21
